ChEMBL document CHEMBL4177764 (J Med Chem, 2018)
The source made the active and inactive calls. No cut-off for these calls is given here.

Key:
[1] = biological target: Tyrosine-protein kinase Fer (Homo sapiens) (UniProt P16591); assay: Induction of FER degradation in human KARPAS299 cells at 0.01 to 1 uM after 16 hrs by immunoblot method; type: cell-based
[2] = biological target: T1, ALK tyrosine kinase receptor (Homo sapiens, UniProt Q9UM73); assay: Induction of ALK degradation in human CHLA20 cells at 100 nM after 16 hrs in presence of ALK inhibitor LDK378 and ABCB1 inhibitor tariquidar by immunoblot method; type: cell-based
Outline: (§1)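 CHLA20 cells were kept with 125 nM tariquidar and pre-treated for 2 h with DMSO, carfilzomib, MLN4924, pomalidomide, TAE684 or LDK378. A 16 h degrader treatment followed, with immunoblot readout of ALK.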

[3] = biological target: T2, Aurora kinase A (Homo sapiens) (UniProt O14965); assay: Induction of aurora A degradation in human NCI-H3122 cells at 250 nM after 16 hrs in presence of […] inhibitor MLN4924 by immunoblot method; type: cell-based
T2 sequence (whole entry): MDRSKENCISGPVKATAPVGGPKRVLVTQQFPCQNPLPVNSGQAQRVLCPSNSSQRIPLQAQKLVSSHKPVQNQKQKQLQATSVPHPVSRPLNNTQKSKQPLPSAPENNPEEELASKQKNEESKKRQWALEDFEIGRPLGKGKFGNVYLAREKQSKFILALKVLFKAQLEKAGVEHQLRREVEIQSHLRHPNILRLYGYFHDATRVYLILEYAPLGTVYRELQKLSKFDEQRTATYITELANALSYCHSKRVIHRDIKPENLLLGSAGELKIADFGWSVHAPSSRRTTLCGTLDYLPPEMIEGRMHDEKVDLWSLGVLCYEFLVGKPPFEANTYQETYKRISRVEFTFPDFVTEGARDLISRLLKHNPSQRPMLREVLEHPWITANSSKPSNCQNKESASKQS

[4] = biological target: T2, Aurora kinase A (Homo sapiens); assay: Induction of aurora A degradation in human CHLA20 cells at 100 nM after 16 hrs in presence of proteasome inhibitor carfilzomib and ABCB1 inhibitor tariquidar by immunoblot method; type: cell-based
Outline: (§2)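 Cells were pre-treated for 2 h with DMSO, carfilzomib, MLN4924 or pomalidomide, then treated with compound for 16 h, with immunoblot read-out. CHLA20 cells also received 125 nM tariquidar throughout.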

[5] = biological target: T2, Aurora kinase A (Homo sapiens); assay: Induction of aurora A degradation in human Kelly cells at 100 nM measured over 2 to 16 hrs by immunoblot method; type: cell-based
Outline: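 Kelly cells were given 100 nM compound for varying times, and lysates were immunoblotted for Aurora A.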

[6] = biological target: Ribosomal protein S6 kinase alpha-1 (Homo sapiens) (UniProt Q15418); assay: Induction of RPS6KA1 degradation in human NCI-H3122 cells at 0.01 to 1 uM after 16 hrs by immunoblot method; type: cell-based
Chain of Ribosomal protein S6 kinase alpha-1 (Homo sapiens) (Q15418 whole entry): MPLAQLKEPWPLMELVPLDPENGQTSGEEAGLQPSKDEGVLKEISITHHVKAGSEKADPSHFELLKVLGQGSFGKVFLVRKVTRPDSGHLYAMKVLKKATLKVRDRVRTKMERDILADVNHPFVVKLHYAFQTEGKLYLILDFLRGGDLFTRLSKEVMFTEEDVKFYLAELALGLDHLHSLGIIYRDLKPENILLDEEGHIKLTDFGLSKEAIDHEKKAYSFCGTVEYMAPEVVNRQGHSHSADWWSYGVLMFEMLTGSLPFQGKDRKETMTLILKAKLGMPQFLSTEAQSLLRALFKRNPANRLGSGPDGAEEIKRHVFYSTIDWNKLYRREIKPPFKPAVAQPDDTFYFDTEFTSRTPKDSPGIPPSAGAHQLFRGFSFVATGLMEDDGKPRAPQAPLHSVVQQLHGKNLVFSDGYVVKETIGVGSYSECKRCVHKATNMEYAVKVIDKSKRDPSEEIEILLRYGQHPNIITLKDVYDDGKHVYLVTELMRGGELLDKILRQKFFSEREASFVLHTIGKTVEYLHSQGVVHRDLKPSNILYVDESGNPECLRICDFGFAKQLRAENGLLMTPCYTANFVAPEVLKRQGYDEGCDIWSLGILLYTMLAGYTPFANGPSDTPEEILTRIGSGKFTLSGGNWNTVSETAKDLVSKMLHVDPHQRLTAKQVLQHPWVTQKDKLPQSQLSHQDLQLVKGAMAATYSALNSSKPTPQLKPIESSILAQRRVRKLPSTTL

[7] = biological target: Focal adhesion kinase 1 (Homo sapiens) (UniProt Q05397); assay: Induction of PTK2 degradation in human NCI-H3122 cells at 250 nM measured over 2 to 16 hrs by immunoblot method; type: cell-based
Chain of Focal adhesion kinase 1 (Homo sapiens) (Q05397 2-1052 limits assumed): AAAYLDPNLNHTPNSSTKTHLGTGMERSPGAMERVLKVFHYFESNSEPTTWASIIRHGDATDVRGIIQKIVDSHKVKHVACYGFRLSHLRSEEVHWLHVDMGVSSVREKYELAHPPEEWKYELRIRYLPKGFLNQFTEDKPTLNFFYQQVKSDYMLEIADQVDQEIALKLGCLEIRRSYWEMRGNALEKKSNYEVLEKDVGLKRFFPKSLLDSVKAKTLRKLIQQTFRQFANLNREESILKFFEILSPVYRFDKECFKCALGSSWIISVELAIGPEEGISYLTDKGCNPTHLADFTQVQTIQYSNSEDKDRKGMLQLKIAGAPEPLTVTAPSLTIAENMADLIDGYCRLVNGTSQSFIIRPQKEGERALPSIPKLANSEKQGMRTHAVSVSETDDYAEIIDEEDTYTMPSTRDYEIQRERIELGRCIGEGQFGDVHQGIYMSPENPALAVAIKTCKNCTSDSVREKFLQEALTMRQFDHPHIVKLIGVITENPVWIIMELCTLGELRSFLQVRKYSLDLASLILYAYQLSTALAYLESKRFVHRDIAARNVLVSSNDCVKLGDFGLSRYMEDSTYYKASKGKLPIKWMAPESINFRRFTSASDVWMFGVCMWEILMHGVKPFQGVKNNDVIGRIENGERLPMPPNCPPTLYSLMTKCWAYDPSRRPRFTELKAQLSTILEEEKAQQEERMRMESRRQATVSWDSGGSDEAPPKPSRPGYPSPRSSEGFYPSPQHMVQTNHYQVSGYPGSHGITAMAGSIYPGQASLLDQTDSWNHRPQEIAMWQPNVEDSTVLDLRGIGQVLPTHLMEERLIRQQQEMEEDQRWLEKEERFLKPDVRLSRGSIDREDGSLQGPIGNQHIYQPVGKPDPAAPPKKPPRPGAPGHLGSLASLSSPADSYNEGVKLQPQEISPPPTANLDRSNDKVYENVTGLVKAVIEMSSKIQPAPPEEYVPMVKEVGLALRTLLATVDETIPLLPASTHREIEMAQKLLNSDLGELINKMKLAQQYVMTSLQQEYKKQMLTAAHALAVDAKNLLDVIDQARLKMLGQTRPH

[8] = biological target: Tyrosine-protein kinase Fer (Homo sapiens) (UniProt P16591); assay: Induction of FER degradation in human Kelly cells at 10 to 160 nM after 16 hrs by immunoblot method; type: cell-based
[9] = biological target: T2, Aurora kinase A (Homo sapiens); assay: Induction of aurora A degradation in human NCI-H3122 cells at 250 nM measured over 2 to 16 hrs by immunoblot method; type: cell-based
[10] = biological target: T1, ALK tyrosine kinase receptor; assay: Induction of ALK degradation in human Kelly cells at 100 nM after 16 hrs in presence of ALK inhibitor LDK378 by immunoblot method; type: cell-based
Outline: (§3)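 Kelly cells were pre-treated for 2 h with DMSO, carfilzomib, MLN4924, pomalidomide, TAE684 or LDK378. Degrader treatment followed for 16 h, and ALK was read by immunoblot.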

[11] = biological target: T2, Aurora kinase A (Homo sapiens); assay: Induction of aurora A degradation in human Kelly cells at 100 nM after 16 hrs in presence of pomalidomide by immunoblot method; type: cell-based; outline: as §2
[12] = biological target: Tyrosine-protein kinase Fer (Homo sapiens) (UniProt P16591); assay: Induction of FER degradation in human Kelly cells at 100 nM measured over 2 to 16 hrs by immunoblot method; type: cell-based
[13] = biological target: T1, ALK tyrosine kinase receptor; assay: Induction of ALK degradation in human Kelly cells at 100 nM after 8 hrs by immunoblot method; type: cell-based
Outline: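 Kelly cells were treated with 100 nM compound for varying times and lysed at each time point. ALK levels were read by immunoblot.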

[14] = biological target: T2, Aurora kinase A (Homo sapiens); assay: Induction of aurora A degradation in human NCI-H3122 cells at 250 nM after 16 hrs in presence of proteasome inhibitor carfilzomib by immunoblot method; type: cell-based
[15] = biological target: T1, ALK tyrosine kinase receptor; assay: Induction of ALK degradation in human KARPAS299 cells at 250 nM after 16 hrs in presence of pomalidomide by immunoblot method; type: cell-based
[16] = biological target: T1, ALK tyrosine kinase receptor; assay: Induction of ALK degradation in human CHLA20 cells at 100 nM after 16 hrs in presence of ALK inhibitor TAE684 and ABCB1 inhibitor tariquidar by immunoblot method; type: cell-based; outline: as §1
[17] = organism: Homo sapiens; assay: Antiproliferative activity against human CHLA20 cells after 72 hrs in presence of ABCB1 shRNA by CellTiter-Glo luminescent cell viability assay; type: functional, cell-based
[18] = biological target: T1, ALK tyrosine kinase receptor; assay: Induction of ALK degradation in human Kelly cells at 100 nM after 16 hrs in presence of pomalidomide by immunoblot method; type: cell-based; outline: as §3
[19] = biological target: Focal adhesion kinase 1 (Homo sapiens) (UniProt Q05397); assay: Induction of PTK2 degradation in human NCI-H3122 cells at 0.01 to 1 uM after 16 hrs by immunoblot method; type: cell-based
[20] = biological target: Focal adhesion kinase 1 (Homo sapiens) (UniProt Q05397); assay: Induction of PTK2 degradation in human KARPAS299 cells at 0.01 to 1 uM after 16 hrs by immunoblot method; type: cell-based
[21] = biological target: T1, ALK tyrosine kinase receptor; assay: Induction of ALK degradation in human Kelly cells after 16 hrs by immunoblot method; type: cell-based
Outline: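 Kelly neuroblastoma cells (ABCB1-low) were given a 16 hr dose titration. ALK and Aurora A were then read by western blot. DC50 was determined from two independent experiments.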
Target sequence in this assay (Q9UM73 whole entry): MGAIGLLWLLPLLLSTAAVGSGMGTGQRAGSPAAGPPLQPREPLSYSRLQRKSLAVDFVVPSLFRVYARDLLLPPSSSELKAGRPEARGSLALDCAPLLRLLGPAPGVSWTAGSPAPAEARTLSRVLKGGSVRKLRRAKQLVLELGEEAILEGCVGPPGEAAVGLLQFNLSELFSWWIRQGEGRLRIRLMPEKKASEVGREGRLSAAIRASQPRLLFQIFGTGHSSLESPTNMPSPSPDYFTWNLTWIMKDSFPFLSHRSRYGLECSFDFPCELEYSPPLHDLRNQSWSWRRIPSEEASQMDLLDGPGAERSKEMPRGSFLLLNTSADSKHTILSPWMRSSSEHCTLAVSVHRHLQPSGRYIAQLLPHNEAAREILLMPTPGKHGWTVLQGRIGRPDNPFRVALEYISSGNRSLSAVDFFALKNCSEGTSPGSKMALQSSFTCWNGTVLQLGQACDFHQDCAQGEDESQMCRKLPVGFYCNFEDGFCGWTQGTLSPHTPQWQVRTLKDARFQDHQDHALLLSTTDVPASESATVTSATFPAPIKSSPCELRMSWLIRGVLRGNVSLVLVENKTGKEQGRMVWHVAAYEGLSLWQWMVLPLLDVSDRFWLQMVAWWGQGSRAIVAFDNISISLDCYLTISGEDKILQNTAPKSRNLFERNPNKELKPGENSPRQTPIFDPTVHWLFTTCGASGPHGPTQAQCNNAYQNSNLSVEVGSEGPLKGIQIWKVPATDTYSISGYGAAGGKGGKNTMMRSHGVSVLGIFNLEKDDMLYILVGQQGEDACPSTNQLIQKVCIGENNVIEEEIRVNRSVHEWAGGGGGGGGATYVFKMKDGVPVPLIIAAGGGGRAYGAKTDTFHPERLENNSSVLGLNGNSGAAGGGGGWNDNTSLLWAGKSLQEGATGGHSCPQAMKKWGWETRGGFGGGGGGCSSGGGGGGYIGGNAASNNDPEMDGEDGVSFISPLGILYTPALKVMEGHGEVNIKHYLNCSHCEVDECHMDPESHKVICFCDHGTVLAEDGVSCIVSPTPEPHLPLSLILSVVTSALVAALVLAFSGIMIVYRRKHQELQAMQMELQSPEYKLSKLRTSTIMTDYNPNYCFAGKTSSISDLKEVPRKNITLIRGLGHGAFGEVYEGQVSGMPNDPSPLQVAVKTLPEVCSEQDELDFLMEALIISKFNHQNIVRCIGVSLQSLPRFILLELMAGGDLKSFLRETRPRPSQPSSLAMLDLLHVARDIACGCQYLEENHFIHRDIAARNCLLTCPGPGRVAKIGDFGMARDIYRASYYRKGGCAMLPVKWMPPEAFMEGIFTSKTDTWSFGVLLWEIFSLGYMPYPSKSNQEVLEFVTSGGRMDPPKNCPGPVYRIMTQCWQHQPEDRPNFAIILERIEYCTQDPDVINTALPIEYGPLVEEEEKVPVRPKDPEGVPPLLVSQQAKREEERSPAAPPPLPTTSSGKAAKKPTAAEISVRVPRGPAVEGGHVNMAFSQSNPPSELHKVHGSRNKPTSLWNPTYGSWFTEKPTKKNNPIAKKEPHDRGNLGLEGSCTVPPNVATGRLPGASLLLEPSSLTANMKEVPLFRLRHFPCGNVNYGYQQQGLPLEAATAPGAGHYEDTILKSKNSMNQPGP

[22] = biological target: Tyrosine-protein kinase Fer (Homo sapiens) (UniProt P16591); assay: Induction of FER degradation in human NCI-H3122 cells at 250 nM measured over 2 to 16 hrs by immunoblot method; type: cell-based
[23] = biological target: Ribosomal protein S6 kinase alpha-1 (Homo sapiens) (UniProt Q15418); assay: Induction of RPS6KA1 degradation in human Kelly cells at 100 nM measured over 2 to 16 hrs by immunoblot method; type: cell-based
[24] = biological target: Focal adhesion kinase 1 (Homo sapiens) (UniProt Q05397); assay: Induction of PTK2 degradation in human Kelly cells at 10 to 160 nM after 16 hrs by immunoblot method; type: cell-based
[25] = biological target: T2, Aurora kinase A (Homo sapiens); assay: Induction of aurora A degradation in human CHLA20 cells at 100 nM after 16 hrs in presence of pomalidomide and ABCB1 inhibitor tariquidar by immunoblot method; type: cell-based; outline: as §2
[26] = biological target: T1, ALK tyrosine kinase receptor; assay: Induction of ALK degradation in human NCI-H3122 cells after 16 hrs by immunoblot method; type: cell-based
Outline: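 H3122 and Karpas 299 cells were given a dose titration for 16 h. ALK and Aurora A were then read by immunoblot. DC50 was calculated from the titrations, two independent experiments.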
Target sequence in this assay (Q9UM73 whole entry): as above

[27] = biological target: T1, ALK tyrosine kinase receptor; assay: Induction of ALK degradation in human KARPAS299 cells at 250 nM after 16 hrs in presence of ALK inhibitor TAE684 by immunoblot method; type: cell-based
[28] = biological target: T1, ALK tyrosine kinase receptor; assay: Induction of ALK degradation in human CHLA20 cells assessed as decrease in ALK phosphorylation at Y1507 at 50 to 250 nM after 16 hrs in presence of ABCB1 inhibitor tariquidar by immunoblot method; type: cell-based
Outline: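 CHLA20 neuroblastoma cells (ABCB1-high) were co-treated with 125 nM tariquidar throughout. They were dose-titrated for 16 hours and read by immunoblot.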

Chain of Tyrosine-protein kinase Fer (Homo sapiens) (P16591 whole entry, looked up): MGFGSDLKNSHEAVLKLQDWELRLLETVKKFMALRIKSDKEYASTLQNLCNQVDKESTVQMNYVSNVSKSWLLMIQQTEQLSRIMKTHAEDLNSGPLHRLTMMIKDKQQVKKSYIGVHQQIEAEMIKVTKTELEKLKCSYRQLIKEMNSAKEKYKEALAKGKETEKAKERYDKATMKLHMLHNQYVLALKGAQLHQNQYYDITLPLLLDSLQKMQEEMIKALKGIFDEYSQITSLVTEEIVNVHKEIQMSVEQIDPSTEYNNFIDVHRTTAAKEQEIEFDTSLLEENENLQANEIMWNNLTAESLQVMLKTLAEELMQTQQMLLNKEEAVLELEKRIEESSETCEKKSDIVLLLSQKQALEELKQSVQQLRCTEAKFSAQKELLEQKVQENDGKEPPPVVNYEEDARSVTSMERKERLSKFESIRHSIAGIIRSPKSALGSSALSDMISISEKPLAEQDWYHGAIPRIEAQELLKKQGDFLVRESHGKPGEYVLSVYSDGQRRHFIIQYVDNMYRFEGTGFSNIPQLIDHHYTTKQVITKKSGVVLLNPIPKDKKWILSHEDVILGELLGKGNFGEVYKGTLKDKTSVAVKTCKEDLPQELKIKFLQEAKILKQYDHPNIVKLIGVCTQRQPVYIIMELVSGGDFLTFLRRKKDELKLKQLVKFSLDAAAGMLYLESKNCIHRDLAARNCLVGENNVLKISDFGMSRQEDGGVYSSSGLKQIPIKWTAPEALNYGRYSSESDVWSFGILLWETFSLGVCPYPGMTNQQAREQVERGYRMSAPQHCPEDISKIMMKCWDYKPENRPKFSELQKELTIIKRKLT

Activity [1] | Activity [2] | Activity [3] | Activity [4] | Activity [5] | Activity [6] | Activity [7] | Activity [8] | Activity [9] | Activity [10] | Activity [11] | Activity [12] | Activity [13] | Activity [14] | Activity [15] | Activity [16] | Activity [18] | Activity [19] | Activity [20] | SMILES | Activity [17] | further results
Active | inactive | inactive | inactive | Active | Active | Active | Active | Active | inactive | inactive | Active | Active | inactive | inactive | inactive | inactive | Active | Active | Cc1cc(Nc2ncc(Cl)c(Nc3ccccc3S(=O)(=O)C(C)C)n2)c(OC(C)C)cc1C1CCN(CCOCCOCCNC(=O)CNc2cccc3c2C(=O)N(C2CCC(=O)NC2=O)C3=O)CC1 (stereo unspecified) | Active | DC50 [21]: 0.05 µM; Activity [22]: Active; Activity [23]: Active; Activity [24]: Active; Activity [25]: inactive; DC50 [26]: 0.01 µM; Activity [27]: inactive; Activity [28]: Active
Active | inactive | inactive | inactive | Active | Active | Active | Active | Active | inactive | inactive | Active | Active | inactive | inactive | inactive | inactive | Active | Active | COc1cc(N2CCN(CCOCCOCCNC(=O)CNc3cccc4c3C(=O)N(C3CCC(=O)NC3=O)C4=O)CC2)ccc1Nc1ncc(Cl)c(Nc2ccccc2S(=O)(=O)C(C)C)n1 (stereo unspecified) | Active | DC50 [21]: 0.05 µM; Activity [22]: Active; Activity [23]: Active; Activity [24]: Active; Activity [25]: inactive; DC50 [26]: 0.01 µM; Activity [27]: inactive; Activity [28]: Active
